Screening results (PubChem BioAssay)
N-glyco inh = blocks N-linked glycosylation in D54 reporter cells | D54 ERlucT glycosylation luciferase reporter, 24 h; percent of 100 nM tunicamycin response | reporter increase, % at 12.5 µM | 0.23% of 360,000 active;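 active means mean luciferase reporter signal, scaled so untreated is 0 and the glycosylation-blocking control 100, at or above a set limit in every replicate; inconclusive means mean reaches the limit but not every replicate does; inactive means mean below the limit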;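 further: luciferase carries N-glycosylation sites so blocking glycosylation raises the light; 0% = median of neutral control wells and 100% = median of 100 nM tunicamycin wells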
CaV13 FRET inh = Primary screen for inhibitors of IQ motif and Ca2+-dependent inactivation inhibitor domain binding in CACNA1D, Förster resonance energy transfer in living cells, … | HEK cells, CFP/YFP FRET ICDI-IQ, plate reader, 10 min; percent FRET-ratio fall versus neutral wells | inhibition, % at 12.3 µM | 0.098% of 340,000 active;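 active means mean replicate inhibition of at least 30% and at least 1% of replicates passing that level; inconclusive means only one of the two criteria is met; inactive means neither criterion is met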;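 further: 0% = median of the neutral control wells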
RAD52 anneal inh = blocks human RAD52 DNA annealing. P43351. recombinant RAD52 DNA annealing, FRET fluorescence. inhibition, % at 18.7 µM. 0.46% of 360,000 active. AID 651710;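 active means every replicate showing at least 50% inhibition; inconclusive means mean inhibition at least 50% but not in every replicate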
RAD54 branch = RAD54 (human) branch migration inhibition | Q92698 | inhibition, % at 10.4 µM | 0.14% of 360,000 active | RAD54 Holliday junction branch migration, FAM/BHQ fluorescence;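 active means mean normalized replicate activity at least 40 and at least half of replicates scoring 40 or more; inconclusive means only one of the two criteria met; inactive means mean below 40 and under half of replicates reaching 40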;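 further: 0% = median of neutral control wells and 100% = median of positive control wells; inhibitors cause a drop in the FAM fluorescence signal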
Target sequence (Q92698 whole entry, looked up): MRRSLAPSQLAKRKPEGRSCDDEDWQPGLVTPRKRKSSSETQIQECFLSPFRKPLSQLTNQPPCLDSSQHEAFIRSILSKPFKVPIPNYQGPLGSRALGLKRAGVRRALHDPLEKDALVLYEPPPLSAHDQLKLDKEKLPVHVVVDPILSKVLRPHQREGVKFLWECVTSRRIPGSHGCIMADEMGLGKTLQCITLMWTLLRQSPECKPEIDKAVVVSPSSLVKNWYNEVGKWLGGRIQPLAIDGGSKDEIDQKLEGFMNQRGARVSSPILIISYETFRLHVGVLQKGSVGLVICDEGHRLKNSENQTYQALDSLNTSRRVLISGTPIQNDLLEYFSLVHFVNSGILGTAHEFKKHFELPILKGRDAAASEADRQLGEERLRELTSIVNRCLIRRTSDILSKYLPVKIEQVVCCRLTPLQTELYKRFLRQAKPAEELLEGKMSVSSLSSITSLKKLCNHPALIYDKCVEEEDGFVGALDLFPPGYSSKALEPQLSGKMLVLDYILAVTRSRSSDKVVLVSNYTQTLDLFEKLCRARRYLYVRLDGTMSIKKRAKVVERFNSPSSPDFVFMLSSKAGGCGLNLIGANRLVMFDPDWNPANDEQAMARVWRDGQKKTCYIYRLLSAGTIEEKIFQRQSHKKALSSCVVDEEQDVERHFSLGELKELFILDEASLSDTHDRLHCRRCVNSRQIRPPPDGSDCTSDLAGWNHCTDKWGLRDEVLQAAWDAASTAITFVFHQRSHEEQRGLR
FN deposition inh = fibronectin deposition inhibition | AH1F fibroblasts, Alexa488-fibronectin deposition fluorescence, overnight | inhibition, % at 12.6 µM | 0.086% of 350,000 active | AID 743247;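 active means mean inhibition across replicates of 30% or more, regardless of how many single replicates reach that level; inconclusive means mean under 30% yet at least half of replicates reach 30%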;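 further: positive control wells lacked labelled fibronectin entirely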
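Schedule: 1 h cell adhesion before compound, then overnight fibronectin incubation; test system: AH1F fibroblast monolayer depositing Alexa488-labelled fibronectin into matrix; quantity: 10000 AH1F cells per well; probe or stimulus: fluorescent fibronectin at 24 nM final; signal: fluorescence, ex 485 nm, em 525 nm; evaluation: percent inhibition as loss of matrix-bound fibronectin fluorescence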
DNA binder FP = counter-screen for RAD52 inhibitors: DNA binding compounds | Salmon sperm DNA/acridine orange FP displacement | AID 652128 | shares compounds with RAD52 anneal inh | AC50, µM | 8% of 1,000 active;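 active means fitted half-maximal concentration for signal loss at or below twice the highest dose tested, in every separate run, actives reach about 64 µM in these data; inconclusive means runs disagree, or flat partial signal loss, or poor fit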
An asterisk follows results filed as active; i = inactive; u = inconclusive; x = not tested or not shown. Only some compounds are listed: those with a hit (about 0.7% of all), similar ones and a draw of the others.

SMILES	N-glyco inh	CaV13 FRET inh	RAD52 anneal inh	RAD54 branch	FN deposition inh	DNA binder FP
Cc1ccc(NC(=O)c2ccccc2[N+](=O)[O-])nc1	5	-3	-13	3	0	x
CCCCCCCCCCOC(=O)Cn1c(COc2cccc(C)c2)[n+](C)c2ccccc21	12	-20	80*	52*	-6	u
C[C@H](CO)N1C[C@H](C)[C@@H](CN(C)C)OCCCC[C@H](C)Oc2ccc(NC(=O)Nc3ccc(C(F)(F)F)cc3)cc2C1=O	x	x	44	2	x	x
OCCNc1nc(-c2ccccc2)nc2ccccc12	3	-2	-19	x	5	x
Cc1cccc2c1-c1sc(C(=O)NCCCN3CCC(C)CC3)cc1CO2	-4	-2	61*	34	-1	i
O=C(NCc1ccc(F)cc1)c1cccc2c1C(=O)c1ccc(Cl)cc1S2(=O)=O	x	22	-15	x	0	x
O=C1c2cccc(NCCCNCCO)c2C(=O)c2cccc(NCCCNCCO)c21	-18	-5	91*	x	x	1.5µM*
CCCCCCCCCCOC(=O)Cn1c(COc2ccc(Cl)cc2)[n+](C)c2ccccc21	1	-2	76*	57*	11	i
COc1ccc2c3c(n(C)c2c1)[C@H](CO)N(C(C)=O)CC31CCN(C(=O)c2ccccc2)CC1	x	x	0	x	x	x
CCN(C[C@H]1N[C@@H](CO)[C@@H]1c1ccc(C2=CCCC2)cc1)C(=O)c1ccncc1	x	x	3	-5	x	x
COc1ccc(S(=O)(=O)Nc2cccc3c2O[C@@H](CN(C)C(=O)Nc2ccc4c(c2)OCO4)[C@H](C)CN([C@@H](C)CO)C3=O)cc1	x	x	-6	2	-1	x
OCCN1CCN(CCCN2c3ccccc3Sc3ccc(C(F)(F)F)cc32)CC1	-1	-4	56*	u	-8	i
C[C@@H]1CN([C@@H](C)CO)C(=O)Cc2cc(NC(=O)Nc3ccccc3)ccc2O[C@@H]1CN(C)C(=O)Nc1ccc(C(F)(F)F)cc1	x	x	x	6	x	x
C[C@H](CO)N1C[C@H](C)[C@@H](CN(C)C)OCCCC[C@H](C)Oc2ccc(NS(=O)(=O)c3ccccc3)cc2C1=O	x	x	x	x	-2	x
CCN1CCN(C(=O)C2CCN(c3nnc(-n4c(C)ccc4C)s3)CC2)CC1	5	-2	58*	3	-18	i
OC(CON=C1c2ccccc2-c2ccccc21)CN1CCNCC1 (stereo not drawn)	16	-2	70*	72*	8	i
Cc1noc(C)c1NC(=O)Nc1ccc2c(c1)C(=O)N([C@H](C)CO)C[C@H](C)[C@H](CN(C)C(=O)Nc1ccccc1)OCCCC[C@H](C)O2	x	x	4	-3	3	x
CN1CCC(N(C)C(=O)/C=C/c2cn(-c3ccccc3)nc2-c2cccs2)CC1	-4	-6	71*	x	x	i
CN(C)CCN(C(=O)c1ccc2c(c1)CCCC2)c1nc2cc3c(cc2s1)OCCO3	-4	-5	72*	4	4	i
Cc1ccc2nc(N(CCCN(C)C)C(=O)c3ccc4c(c3)CCCC4)sc2c1	-9	-3	x	26	-3	x
C[C@H]1CCCCO[C@@H](CN(C)C(=O)Nc2ccc(C(F)(F)F)cc2)[C@@H](C)CN([C@@H](C)CO)C(=O)c2cc(NC(=O)C3CCCCC3)ccc2O1	x	x	-22	-3	x	x
CC1(C(=O)Nc2cccc(C(F)(F)F)c2)Cc2c(-c3cccc(C(F)(F)F)c3)ccnc2O1 (stereo not drawn)	-2	-5	-6	-14	11	x
C[C@@H]1CCCCO[C@H](CN(C)C(=O)Nc2ccc3c(c2)OCO3)[C@@H](C)CN([C@@H](C)CO)C(=O)c2cc(NS(C)(=O)=O)ccc2O1	x	x	1	-8	x	x
Cc1ccc(C)n1-c1nnc(N2CCC(C(=O)N3CCN(C)CC3)CC2)s1	7	-2	56*	0	-4	i
CCCCN(CCCNC(=S)NCCCc1cnc[nH]1)c1ccc(Br)cn1	1	-9	55*	1	-6	i
SMILES	N-glyco inh	CaV13 FRET inh	RAD52 anneal inh	RAD54 branch	FN deposition inh	DNA binder FP
Cc1cc(=O)[nH]c(N/N=C/c2c(C)nn(-c3ccccc3)c2Cl)n1	-3	-5	-12	x	9	x
Cc1ccc2c(c1)c1c(n2CC(O)CN2CCCCCC2)CCCC1 (stereo not drawn)	1	-15	81*	5	-4	i
C[C@H](CO)N1C[C@H](C)[C@H](CN(C)C(=O)Cc2ccccc2)OCCCC[C@H](C)Oc2ccc(NS(=O)(=O)c3ccc(F)cc3)cc2C1=O	x	x	x	0	x	x
CCOC(=O)c1c(NC(=O)C(NCCN(C)C)c2ccccc2)sc2c1CCCC2 (stereo not drawn)	5	-2	64*	16	2	i
COCCCNc1nc2cc(OC)c(OC)cc2c2nc(-c3ccccc3)nn12	0	-19	-2	39	-1	x
CCN(CC)CCN1CCn2c3c(c4cc(C)ccc42)CCCC31 (stereo not drawn)	3	-30	63*	x	-1	i
CN(C)CCCN(C(=O)c1ccc(C(=O)c2ccccc2)cc1)c1nc2cc3c(cc2s1)OCO3	-16	-3	62*	37	7	i
Cc1ccc2c(c1)c1c(n2CC(O)Cn2nc(C)c(Br)c2C)CCCC1 (stereo not drawn)	-4	-5	x	4	-1	x
COc1cccc(-c2nn(C)c3sc(C(=O)NCc4ccco4)cc23)c1	19	-4	x	11	2	x
C[n+]1c(-c2ccc(C=NNC(=O)c3ccc(C(=O)NN=Cc4ccc(-c5cn6ccccc6[n+]5C)cc4)cc3)cc2)cn2ccccc21	2	-7	94*	x	-16	26µM*
CCCn1c(=O)c(C(=O)OCC)c(O)c2cc(Br)ccc21	2	-4	x	x	-5	x
CN(C)c1ccc(C=c2c3ccccc3n3c2c2c([n+]3C)CCCC2)cc1	70*	-7	89*	x	-4	6.9µM*
C[C@H]1CN([C@@H](C)CO)C(=O)c2cc(NC(=O)Cc3ccccc3)ccc2O[C@H]1CN(C)CC1CCCCC1	x	x	6	7	-9	x
COc1ccc(S(=O)(=O)Nc2ccc3c(c2)C(=O)N([C@H](C)CO)C[C@H](C)[C@H](CN(C)S(=O)(=O)c2ccc(Cl)cc2)OCCCC[C@H](C)O3)cc1	x	x	-11	-8	5	x
COc1cc(C(=O)NCCNc2nc3c(C)cccc3cc2C#N)cc(OC)c1OC	4	-5	-25	-8	5	x
COc1ccc(-c2cc(NC=O)c3ncc(-c4cccc(C(=O)NCCN(C)C)c4)n3c2)c(OC)c1	-8	-5	57*	32	x	i
CC(C)N1CCc2c(sc(NC(=S)NC(=O)c3ccccc3)c2C#N)C1	-3	-2	54*	x	-1	i
C[C@@H]1CCCCO[C@@H](CN(C)S(=O)(=O)c2cccs2)[C@@H](C)CN([C@H](C)CO)C(=O)c2cc(NS(=O)(=O)c3cn(C)cn3)ccc2O1	x	x	47	-5	-6	x
CCN1CCN(c2nc(Nc3ccc(NC(C)=O)cc3)nc(Nc3ccc(NC(C)=O)cc3)n2)CC1	0	-3	73*	x	0	i
CN1CCN(c2nc(-c3ccc(Cl)s3)cs2)CC1	-2	-6	51*	x	4	i
CCCNC(=O)C[C@H]1CC[C@H]2[C@H](COc3ccc(NC(=O)NCC)cc3C(=O)N2C)O1	x	x	-11	1	-9	x
O=C(C[C@@H]1CC[C@@H]2[C@H](COC[C@H](O)CN2CC2CCCC2)O1)NCC1CC1	x	x	-16	x	-5	x
CCc1cccc2c1Sc1ccccc1CC2N1CCNCC1 (stereo not drawn)	-5	-20	55*	x	3	i
CN1CCN(CCCNC(=O)c2ccc(/C=C3\Oc4ccccc4N(Cc4ccccc4F)C3=O)cc2)CC1	-4	-7	96*	31	5	i
O=C(C[C@H]1CC[C@H]2[C@@H](COC[C@@H](O)CN2Cc2ccc(Oc3ccccc3)cc2)O1)N1CCCCC1	x	x	10	-1	-1	x
NS(=O)(=O)c1ccc(NC(=O)c2cccc3ccccc23)cc1	0	-5	-16	-4	2	x
Cc1ccc(-c2ccc3c(c2)O[C@H](CN(C)C(=O)Nc2ccc(C(F)(F)F)cc2)[C@H](C)CN([C@@H](C)CO)S3(=O)=O)cc1	x	x	20	0	15	x
